13 molecules from ChEMBL document CHEMBL4382219, “Synthesis and Biological Evaluation of Cajaninstilbene Acid and Amorfrutins A and B as Inhibitors of the Pseudomonas aeruginosa Quorum Sensing System” (J Nat Prod, 2018) can be followed below.

Activity calls are given as the source filed them. The calls are words filed in the database; no cut-off is given here.

One may read the inhibition as how much of the control response was suppressed.

Data set [1] has as its system Pseudomonas aeruginosa. The experiment in a line: Anti-biofilm activity against Pseudomonas aeruginosa PAO1 at 50 uM after 24 hrs by crystal violet staining based assay relative to control. The class given is functional. In outline: (§1)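 PAO1 grown overnight in LB, then diluted in ABTGC medium (B-medium with 0.1% MgCl₂, 0.1% CaCl₂, 0.1% FeCl₃, plus 10% A10, 0.2% glucose, 0.2% casamino acids) and mixed with compound. Static 24 h at 37 °C. Wells PBS-washed, MeOH-fixed 20 min, stained 20 min with 0.1% w/v crystal violet, then dissolved in 33% AcOH.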

Data set [2] addresses T1, Anthranilate--CoA ligase (Pseudomonas aeruginosa (strain ATCC 15692 / DSM 22644 / CIP 104116 /JCM 14847 / LMG 12228 / 1C / PRS 101 / PAO1)) (UniProt Q9I4X3).
T1 sequence (whole entry): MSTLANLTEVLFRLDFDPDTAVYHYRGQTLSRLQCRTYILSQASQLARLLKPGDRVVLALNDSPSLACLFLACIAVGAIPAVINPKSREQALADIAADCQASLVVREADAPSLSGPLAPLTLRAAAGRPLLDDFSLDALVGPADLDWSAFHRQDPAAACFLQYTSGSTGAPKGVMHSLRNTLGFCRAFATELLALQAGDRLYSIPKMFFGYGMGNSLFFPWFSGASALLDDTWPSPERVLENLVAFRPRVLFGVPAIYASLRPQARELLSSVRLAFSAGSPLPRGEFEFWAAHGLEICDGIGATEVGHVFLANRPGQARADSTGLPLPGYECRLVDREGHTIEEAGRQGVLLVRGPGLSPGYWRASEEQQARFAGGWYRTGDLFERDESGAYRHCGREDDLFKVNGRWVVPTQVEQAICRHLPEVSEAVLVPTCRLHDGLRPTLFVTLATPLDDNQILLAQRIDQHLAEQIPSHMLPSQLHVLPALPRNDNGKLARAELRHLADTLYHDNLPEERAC
The data set can be described thus: Inhibition of pqsA quorum sensing system in Pseudomonas aeruginosa PAO1 harboring mini-ctx-pqsA-lacZ at 50 uM in presence of PQS by beta-galactosidase reporter gene assay. The method, boiled down: (§2)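 Competition: overnight lasB-lacZ or pqsA-lacZ reporter cultures diluted in ABTGC medium to OD600 0.01. Compound at 50 μM added with ODdHL (lasB) or PQS (pqsA) at final 50, 20, 10 or 0 μM. β-galactosidase measured when OD600 reached 1.0. DMSO control; triplicate.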

The test system of data set [3] is Pseudomonas aeruginosa. The data set can be described thus: Toxicity in Pseudomonas aeruginosa PAO1 assessed as growth inhibition at 1 to 50 uM after 2 to 16 hrs. Type of data set: organism-based. Particulars: in vivo.
Data set [4] deals with Elastase (Pseudomonas aeruginosa (strain ATCC 15692 / PAO1 / 1C / PRS 101 / LMG12228)) (UniProt P14756). The data set can be described thus: Inhibition of lasB quorum sensing system in Pseudomonas aeruginosa PAO1 harboring mini-ctx-lasB-lacZ at 50 uM in presence of ODdHL by beta-galactosidase reporter gene assay. In outline: as §2
In general terms: In a reporter assay the amount or activity of a reporter protein is the signal.

The subject of data set [5] is Pseudomonas aeruginosa. The experiment in a line: Anti-biofilm activity against Pseudomonas aeruginosa PAO1 after 24 hrs by crystal violet staining based assay. Type of data set: functional, organism-based. The method, boiled down:
as §1

Data set [6] addresses Elastase (Pseudomonas aeruginosa (strain ATCC 15692 / PAO1 / 1C / PRS 101 / LMG12228)) (UniProt P14756). The data set can be described thus: Inhibition of lasB quorum sensing system in Pseudomonas aeruginosa PAO1 harboring mini-ctx-lasB-lacZ after 6 hrs by beta-galactosidase reporter gene assay.
Data set [7] addresses T1, Anthranilate--CoA ligase (Pseudomonas aeruginosa (strain ATCC 15692 / DSM 22644 / CIP 104116 /JCM 14847 / LMG 12228 / 1C / PRS 101 / PAO1)). The experiment in a line: Inhibition of pqsA quorum sensing system in Pseudomonas aeruginosa PAO1 assessed as reduction in pyocyanin release at 10 uM after 20 hrs relative to control. The method, boiled down: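 Pyocyanin: overnight PAO1 diluted in LB to OD600 0.01; 20 mL cultures shaken at 37 °C for 20 h. Centrifuged at 1500g for 10 min; supernatant absorbance read at 695 nm. PAO1ΔlasIΔrhlI served as blank; DMSO as control.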

The target in data set [8] is 3-(3-hydroxydecanoyloxy)decanoate synthase (Pseudomonas aeruginosa (strain ATCC 15692 / PAO1 / 1C / PRS 101 / LMG12228)) (UniProt Q51559). The data set can be described thus: Inhibition of RhlA quorum sensing system in Pseudomonas aeruginosa PAO1 harboring mini-ctx-RhlA-lacZ at 2.5 to 20 uM after 6 hrs by beta-galactosidase reporter gene assay.
Data set [9] relates to Pseudomonas aeruginosa. The data set can be described thus: Toxicity in Pseudomonas aeruginosa PAO1 harboring mini-ctx-lacZ assessed as effect on beta-galactosidase activity at 2.5 to 50 uM beta-galactosidase reporter gene assay. The class given is organism-based. The settings on record: in vivo.
In data set [10] the target is Elastase (Pseudomonas aeruginosa (strain ATCC 15692 / PAO1 / 1C / PRS 101 / LMG12228)) (UniProt P14756). The data set can be described thus: Inhibition of lasB quorum sensing system in Pseudomonas aeruginosa PAO1 assessed as reduction in elastase release at 10 uM after 24 hrs relative to control. In outline: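 Elastase: overnight wild-type PAO1 diluted in ABTGC medium to OD600 0.01 and grown 24 h at 37 °C with shaking at 200 rpm. Supernatant elastase measured by a fluorogenic elastase kit. PAO1ΔlasIΔrhlI served as blank; DMSO as control.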

The target in data set [11] is T1, Anthranilate--CoA ligase (Pseudomonas aeruginosa (strain ATCC 15692 / DSM 22644 / CIP 104116 /JCM 14847 / LMG 12228 / 1C / PRS 101 / PAO1)). The data set can be described thus: Inhibition of pqsA quorum sensing system in Pseudomonas aeruginosa PAO1 harboring mini-ctx-pqsA-lacZ after 24 hrs by beta-galactosidase reporter gene assay.
The test system of data set [12] is Pseudomonas aeruginosa. The data set can be described thus: Anti-biofilm activity against Pseudomonas aeruginosa PAO1 at 1 to 50 uM after 24 hrs by crystal violet staining based assay relative to control. The class given is functional. The method, boiled down: as §1
Data set [13] deals with 3-(3-hydroxydecanoyloxy)decanoate synthase (Pseudomonas aeruginosa (strain ATCC 15692 / PAO1 / 1C / PRS 101 / LMG12228)) (UniProt Q51559). The experiment in a line: Inhibition of RhlA quorum sensing system in Pseudomonas aeruginosa PAO1 harboring mini-ctx-RhlA-lacZ at 50 uM after 6 hrs by beta-galactosidase reporter gene assay.
The target is the same in data set [14]. The data set can be described thus: Inhibition of RhlA quorum sensing system in Pseudomonas aeruginosa PAO1 assessed as reduction in rhamnolipid production at 10 to 50 uM after 20 hrs. The method, boiled down:
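Rhamnolipid by orcinol method: overnight PAO1 diluted in phosphate minimal medium with 0.6% glycerol, 5 mL cultures shaken at 37 °C for 20 h with compound at various concentrations; DMSO control. Cultures centrifuged 12000g, 4 °C, 5 min; orcinol reaction at 80 °C for 30 min. A421 divided by final OD600.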

Elastase (Pseudomonas aeruginosa (strain ATCC 15692 / PAO1 / 1C / PRS 101 / LMG12228)), sequence (P14756 198-498 limits assumed): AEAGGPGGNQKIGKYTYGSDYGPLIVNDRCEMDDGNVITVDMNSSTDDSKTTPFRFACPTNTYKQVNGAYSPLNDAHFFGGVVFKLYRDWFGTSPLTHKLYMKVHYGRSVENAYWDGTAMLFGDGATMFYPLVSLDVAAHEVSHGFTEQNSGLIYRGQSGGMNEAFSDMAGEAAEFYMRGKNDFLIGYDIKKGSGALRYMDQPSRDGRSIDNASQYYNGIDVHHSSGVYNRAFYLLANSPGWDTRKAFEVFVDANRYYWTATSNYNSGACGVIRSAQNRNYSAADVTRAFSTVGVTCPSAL

As for `COc1cc(CCc2ccccc2)c(C=O)c(O)c1C/C=C(\C)CCC=C(C)C`, the Activity with Pseudomonas aeruginosa [1] is 53.1%.

Take `COc1cc(/C=C/c2ccccc2)c(C=O)c(O)c1CC=C(C)C`: in the data set with Pseudomonas aeruginosa [1], the Activity was 42.4%.

Regarding `COc1cc(CCc2ccccc2)c(C(=O)O)c(O)c1C/C=C(\C)CCC=C(C)C`, the inhibition entry in data set [2], in data set [4], in data set [8] and in data set [14] was “inactive” in each case. The “growth inhibition (GI)” value in the data set with Pseudomonas aeruginosa [3] was “Non-Toxic”. Further, the Activity result in the data set on Pseudomonas aeruginosa [5] was “Dose-dependent effect”; in the data set with Pseudomonas aeruginosa [9] it was “Non-Toxic”; in the data set with Pseudomonas aeruginosa [12] it was 20 - 50%; with Pseudomonas aeruginosa [1], 50.3%. In addition, the inhibition result in data set [6] was “Dose-dependent effect”; in data set [7], 50%; in data set [10], 50%; in data set [11], “Dose-dependent effect”. In [13], the inhibition result was “Active”.

In the case of `COc1cc(CCc2ccccc2)c(C(=O)O)c(O)c1CC=C(C)C` [AMORFRUTIN A], in the data set on Pseudomonas aeruginosa [1], the Activity is given as -31.3%.

For `COc1cc(CCc2ccccc2)c(C(=O)O)c(OC(C)=O)c1CC=C(C)C`, the Activity in the data set with Pseudomonas aeruginosa [1] turned out to be 36.9%.

Consider `COc1cc(CCc2ccccc2)c(C=O)c(OC(C)=O)c1C/C=C(\C)CCC=C(C)C`, for which the Activity in the data set with Pseudomonas aeruginosa [1] amounted to 24.7%.

With `COc1cc(/C=C/c2ccccc2)c(C=O)c(OC(C)=O)c1CC=C(C)C`, the Activity with Pseudomonas aeruginosa [1] was -12.5%.

Regarding `COc1cc(/C=C/c2ccccc2)c(C(=O)O)c(OC(C)=O)c1CC=C(C)C`, the Activity with Pseudomonas aeruginosa [1] is -24.4%.

Take `COc1cc(CCc2ccccc2)c(C=O)c(OC(C)=O)c1CC=C(C)C`: in the data set on Pseudomonas aeruginosa [1], the Activity is reported as -32.1%.

Take `COc1cc(/C=C/c2ccccc2)c(C(=O)O)c(O)c1CC=C(C)C`: in the data set with Pseudomonas aeruginosa [1], the Activity was -41%.

In the case of `COc1cc(CCc2ccccc2)c(C(=O)O)c(OC(C)=O)c1C/C=C(\C)CCC=C(C)C`, the Activity with Pseudomonas aeruginosa [1] is on record as -32.9%.

`COc1cc(/C=C/c2ccccc2)c(C=O)c(OCC=C(C)C)c1`: the Activity in the data set on Pseudomonas aeruginosa [1] is recorded as -14.3%.

As to `COc1cc(CCc2ccccc2)c(C=O)c(O)c1CC=C(C)C`, in the data set with Pseudomonas aeruginosa [1], the Activity is recorded as 26.9%.
